TRPC6 inh – mouse TRPC6 channel inhibition; Q61143; HEK293-TRPC6, membrane potential dye, ACh-evoked depolarization; stronger effect = lower value; B-score at 10 µM; 310,000 tested, 1.1% active; AID 2553;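 active = B-score under library mean minus 3 SD, initial fluorescence not abnormally high, positive integrated signal ratio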;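 also: B-score derived from integrated fluorescence ratio over the kinetic read; more negative B-score means stronger inhibition of depolarization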
TRPC4 act – TRPC4 (mouse) channel activation | HEK293 TRPC4beta/mu-opioid, Fluo4 calcium fluorescence; stronger effect = higher value | Q9QUQ5 | B-score at 10 µM | 310,000 tested, 0.49% active | AID 2237;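 active = B-score above 5 SD of library B-scores, and initial fluorescence ratio not above library mean plus 5 SD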;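 also: positive B-score marks a calcium rise read as TRPC4 activation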
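Assay system: HEK293 cells stably co-expressing mouse TRPC4beta and mu-opioid receptor / Timing: Fluo4 dye loading 45 min at room temperature, 110 s recording / Signal: Fluo4 calcium-sensitive dye fluorescence, kinetic, 1 Hz baseline / Read-out: integrated baseline-normalised fluorescence ratio, converted to per-well B score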
TRPC4 potent – allosteric potentiators of mouse TRPC4 channel | Q9QUQ5 | HEK293 TRPC4beta/mu-opioid, DAMGO EC20, Fluo-4 Ca2+ flux; stronger effect = higher value | B-score at 10 µM | 310,000 tested, 0.42% active | AID 2227;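 active = B-score of calcium response area above 5 SD of library B-scores, with initial fluorescence ratio within 5 SD of library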;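 also: B-score of integrated fluorescence ratio over time as area under calcium response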
TRPC6 act – mouse TRPC6 channel activation. 310,000 tested, 0.13% active. AID 2550. B-score at 10 µM. HEK293-TRPC6 membrane potential dye fluorescence; stronger effect = higher value;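 active = B-score of the integrated fluorescence ratio above library mean plus 3 SD, and starting fluorescence ratio within library mean plus 5 SD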;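 also: higher score means more depolarization so channel activation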
Kir21 inh – inhibitors of mouse Kir2.1 inward-rectifier potassium channel; P35561; HEK293-Kir2.1, FluxOR thallium flux fluorescence; stronger effect = lower value; B-score at 10 µM; 310,000 tested, 0.85% active;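 active = fluorescence ratio B-score at or below minus 3 SD of library scores, with starting-brightness B-score within 2 SD, cut at about -4.2 in these data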;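 also: channel flux triggered by added potassium and thallium sulfate stimulus; B-score of peak minus minimum fluorescence over baseline after thallium stimulus; more negative B-score means stronger Kir2.1 block with less thallium influx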
Target sequence (P35561 whole entry, looked up): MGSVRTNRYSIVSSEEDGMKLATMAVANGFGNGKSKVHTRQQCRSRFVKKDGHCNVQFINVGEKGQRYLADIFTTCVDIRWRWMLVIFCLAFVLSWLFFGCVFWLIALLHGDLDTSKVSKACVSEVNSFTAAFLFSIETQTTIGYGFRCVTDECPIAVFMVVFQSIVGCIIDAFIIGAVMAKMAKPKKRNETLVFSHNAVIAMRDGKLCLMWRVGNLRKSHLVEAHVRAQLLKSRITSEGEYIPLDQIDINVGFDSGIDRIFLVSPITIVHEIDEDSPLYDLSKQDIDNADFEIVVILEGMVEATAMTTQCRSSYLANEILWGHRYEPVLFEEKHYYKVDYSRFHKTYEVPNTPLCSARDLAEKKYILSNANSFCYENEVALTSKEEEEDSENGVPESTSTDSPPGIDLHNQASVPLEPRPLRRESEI
TRPC4 inh – inhibitors of mouse TRPC4 channel | Q9QUQ5 | HEK293 TRPC4beta/mu-opioid, DAMGO-evoked Fluo4 calcium flux; stronger effect = lower value | B-score at 10 µM | 300,000 tested, 0.39% active | AID 2247;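 active = B-score over 3 SD under the library average, no early fluorescence shift, positive overall ratio signal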
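test system = HEK293 cells with stable TRPC4beta plus mu-opioid receptor expression | detection = Fluo4 Ca2+ flux fluorescence | read-out = integrated fluorescence ratio relative to baseline, converted to per-well B score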
TRPC4 spec 2 – second check of whether TRPC6 inhibitors also affect mouse TRPC4 | 920 tested, 42% active | inhibition, % at 10 µM | shares compounds with TRPC6 inh | HEK293 TRPC4/MOR, membrane potential dye fluorescence; channel activated by saturating DAMGO dose;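 active = compounds whose fluorescence signal differed from control wells by over 3 SD, either direction, in both duplicate plates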
TRPC4 spec – mouse TRPC4 off-target activity of TRPC6 inhibitors; activity change, negative = inhibition, % at 10 µM; HEK293 TRPC4/mu-opioid, membrane potential fluorescence; shares compounds with TRPC6 inh; 920 tested, 61% active;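 active = rise or fall in signal beyond 3 SD of buffer-only wells in both replicate plates, either sign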;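 also: integrated kinetic ratio of fluorescence range over baseline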
HEK293 MPD ctr 2-1 – second counter-screen for TRPC6 inhibitors: parental HEK293 cells | shares compounds with TRPC6 inh | parental HEK293 membrane potential dye fluorescence; maximal acetylcholine challenge after compound addition | signal change vs control, % at 10 µM | 920 tested, 31% active | AID 2779;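 active = membrane potential signal moving either way by over 3 SD of the maximum-effect control, in both duplicate plates, meaning non-specific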
HEK293 MPD ctr-1 – counter-screen for TRPC6 inhibitors: effect in parental HEK293 cells | 920 tested, 60% active | membrane potential signal change, % at 10 µM | parental HEK293 membrane potential dye fluorescence | shares compounds with TRPC6 inh;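 active = membrane potential signal shifting up or down by more than 3 SD of buffer-only wells, on both duplicate plates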
HEK293 MPD ctr-2 – counter-screen for TRPC6 modulators: effect in parental HEK293 cells; membrane potential dye fluorescence; 2,400 tested, 51% active; AID 488924; membrane potential signal change, % at 10 µM; shares compounds with TRPC6 inh;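 active = membrane potential signal moves up or down beyond 5 SD from buffer-only wells, on both duplicate plates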
HEK293 MPD ctr 2-2 – second check of TRPC6 modulator effects in parental HEK293 cells. shares compounds with TRPC6 inh. membrane potential dye fluorescence; after compound, maximal acetylcholine stimulation. inhibition, % at 10 µM. 2,400 tested, 14% active;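 active = membrane potential signal drops by more than 5 SD from the mean control signal, in both duplicate plates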;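 also: plate controls were acetylcholine ECmax control wells for no effect and buffer only wells for full effect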
TRPC4/MOR mod – tests whether TRPC6 modulators also affect mouse TRPC4 | shares compounds with TRPC6 inh | HEK293 TRPC4/mu-opioid, membrane potential fluorescence | percent change from control (negative = decrease, positive = increase), % at 10 µM | 2,400 tested, 69% active;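 active = membrane potential signal moved up or down beyond 5 SD of buffer control wells, in both duplicate plates, actives on both sides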;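 also: plate controls were assay buffer wells for no effect and DAMGO maximal-effect wells for full effect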
TRPC4/MOR inh 2 – mouse TRPC4 off-target activity of TRPC6 modulators, second screen; shares compounds with TRPC6 inh; HEK293 TRPC4/mu-opioid, membrane potential dye fluorescence; stimulated with maximal-effect DAMGO; inhibition, % at 10 µM; 2,400 tested, 55% active; AID 488928;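 active = drop in membrane potential signal beyond 5 SD of the control wells in both duplicate plates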;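 also: TRPC4 counter screen for TRPC6 hits run under conditions tuned for TRPC6 not TRPC4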
TRPC6 block conf – confirmation of mouse TRPC6 inhibitors; inhibition, % at 10 µM; HEK293-TRPC6, membrane potential dye, ACh-evoked depolarization; 3,300 tested, 43% active; shares compounds with TRPC6 inh;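 active = fluorescence ratio falls more than 5 SD below the full-stimulation control mean, in both duplicate runs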;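 also: integrated fluorescence ratio of peak minus minimum over baseline after agonist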
TRPC6 act conf – mouse TRPC6 activator confirmation | shares compounds with TRPC6 inh | HEK293-TRPC6 membrane potential dye fluorescence, FDSS | activation, % at 10 µM | 2,800 tested, 11% active | AID 488961;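 active = ratio signal rise beyond 5 SD above unstimulated control wells' mean, seen in both duplicate runs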;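 also: plate controls were buffer EC0 wells for no effect and acetylcholine ECmax response for full effect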
* marks the source's active call; other numbers are inactive results; i = inactive; nt = not tested or not shown; + = active, no number. Compounds with a hit are over-represented: about 3% of the library has one in this group of screens.

SMILES | TRPC6 inh | TRPC4 act | TRPC4 potent | TRPC6 act | Kir21 inh | TRPC4 inh | TRPC6 block conf | others
O=C(CNC(c1ccccc1)c1ccccc1)NCc1ccccc1Cl | i | i | i | i | -0.04 | i | nt
CC1CCN(C(=O)CNC(=O)CNC(=O)Cc2ccccc2)CC1 | i | i | i | i | 2.87 | i | nt
CCN(c1ccccc1)S(=O)(=O)c1ccc(NCC2COc3ccccc3O2)nc1 (stereo unspecified) | i | i | i | i | 0.46 | i | nt
O=C(NC1CC1)C1CCN(C2CCN(C(=O)CCOc3ccccc3)CC2)CC1 | i | i | i | 30.2* | 0.46 | i | i | HEK293 MPD ctr-2=245.5%*;HEK293 MPD ctr 2-2=i;TRPC4/MOR mod=75.5%*;TRPC4/MOR inh 2=i;TRPC6 act conf=66.0%*
O=C1c2cccc3c(Nc4ccccc4Cl)c([N+](=O)[O-])cc(c23)C(=O)N1CCO | -10.1* | i | i | i | -0.89 | i | 47.0%* | HEK293 MPD ctr-2=-100.5%*;HEK293 MPD ctr 2-2=i;TRPC4/MOR mod=-25.5%*;TRPC4/MOR inh 2=81.0%*;TRPC6 act conf=i
CC(C)=NOc1nc(NC(=O)NS(=O)(=O)c2ccccc2Cl)nc(N(C)C)n1 | i | i | i | i | 0.09 | i | nt
CN1CCN(CCC(=O)Nc2ccccc2)CC1 | i | i | i | i | -0.56 | i | nt
CCCCC(O)(CCN1CCOCC1)c1ccc(Cl)cc1 (stereo unspecified) | -8.91* | i | i | i | -0.79 | i | 64.9%* | TRPC4 spec 2=i;TRPC4 spec=8.8%*;HEK293 MPD ctr 2-1=30.5%*;HEK293 MPD ctr-1=5.8%*;TRPC6 act conf=i
COc1ccc(-n2cc(CN3CCC(OC)CC3)c(-c3cccc(F)c3)n2)cc1 | i | i | i | i | -0.69 | i | nt
Cc1ccc(NC(=O)CSCC(=O)N2c3ccccc3CCc3ccccc32)cc1 | i | i | i | i | 0.42 | i | nt
C[N+]1(CC#CC(O)(c2ccccc2)c2ccccc2)CCCC1 | -7.34* | i | i | i | -0.14 | i | 91.0%* | TRPC4 spec 2=i;TRPC4 spec=i;HEK293 MPD ctr 2-1=-27.0%*;HEK293 MPD ctr-1=i;TRPC6 act conf=i
O=C(Nc1nc2ccccc2n1CCOc1ccccc1)c1ccco1 | i | i | i | i | 0.11 | i | nt
C/C(=N/OC(=O)c1c(-c2c(Cl)cccc2Cl)noc1C)c1cnccn1 | -8.1* | i | i | i | 0.79 | i | 68.9%* | TRPC4 spec 2=i;TRPC4 spec=i;HEK293 MPD ctr 2-1=27.0%*;HEK293 MPD ctr-1=i;TRPC6 act conf=i
